Assay results collected from several papers.
Lines come from different studies, so protocols differ.
Cell line: PC-3
Effect on: cell growth or viability

Structure (SMILES) | assay | setting | IC50
C[C@H]1[C@@H](O)O[C@@H]2O[C@@]3(C)CC[C@H]4[C@H](C)CC[C@@H]1[C@@]24OO3 | CCK-8 | 48 h | > 50000 nM
COc1cccc2c1C(=O)c1c(O)c3c(c(O)c1C2=O)C[C@@](O)(C(=O)CO)C[C@@H]3O[C@H]1C[C@H](N)[C@H](O)[C@H](C)O1 | MTT | 72 h | 2350 nM
CCN(CC)CCCn1cccc1/C=N/NC(=O)Nc1cc2c(Nc3ccc(F)c(Cl)c3)ncnc2cc1O[C@H]1CCOC1 | MTT | 72 h | 2240 nM
Cc1ccc(C(=O)O)c(NC(=O)c2ccc(N)cc2)c1 | MTT | – | > 120000 nM
CCN(CC)C/C=N/NC(=O)Nc1cc2c(Nc3ccc(F)c(Cl)c3)ncnc2cc1O[C@H]1CCOC1 | MTT | 72 h | 580 nM
COc1ccc(/C=C/c2cc(C)no2)cc1 | MTT | 72 h | > 100000 nM
O=C(/C=C/c1ccc2ncn(Cc3ccccc3F)c(=O)c2c1)NO | SRB | 48 h | 639 nM
COC1=CC(=O)N(C(=O)[C@@H](CCC(Cl)(Cl)Cl)NC(=O)C(C)(C)C)[C@@H]1CCC(Cl)Cl | resazurin | 72 h | 28000 nM
COc1cc2ncnc(Nc3ccc(F)c(Cl)c3)c2cc1NC(=O)N/N=C/c1cccn1CCCN1CCN(C)CC1 | MTT | 72 h | 660 nM
O=C(/C=C/c1ccc(CN(CCO)CCc2c[nH]c3ccccc23)cc1)NO | resazurin | 72 h | 71 nM
Cc1cc(C)cc(COc2cc3c(cc2OCc2cc(C)cc(C)c2)[C@H]2C[C@](O)(Cc4cn(CCc5ccccc5)nn4)C[C@H](C)N2CC3)c1 | MTT | – | 318 nM
CCCCc1ccc2[nH]c(NC(=O)OC)nc2c1 | CCK-8 | 72 h | 150 nM
NCc1cc2c(-c3ccccc3)n[nH]c2c(Nc2ccccc2)n1 | MTS | 48 h | 1600 nM
CN(C)CCn1cccc1/C=N/NC(=O)Nc1cc2c(Nc3ccc(F)c(Cl)c3)ncnc2cc1O[C@H]1CCOC1 | MTT | 72 h | 3840 nM
COc1c(C)cnc(COc2ccc(NC(=O)Nc3cccc(C(F)(F)F)c3)cc2)c1C | MTT | 72 h | > 100000 nM
Cc1cc(C)cc(COc2cc3c(cc2OCc2cc(C)cc(C)c2)[C@H]2C[C@](O)(Cc4cn(Cc5ccc(NC(=O)/C=C/CN(C)C)cc5)nn4)C[C@H](C)N2CC3)c1 | MTT | – | 345 nM
CC(C)C[C@H](NC(=O)[C@H](Cc1ccccc1)NC(=O)c1cnccn1)B(O)O | ATP luminescence | – | 12 nM
Cc1cc(C)cc(COc2cc3c(cc2OCc2cc(C)cc(C)c2)[C@@H]2C[C@@](O)(Cc4cn(Cc5ccc(S(C)(=O)=O)cc5)nn4)C[C@@H](C)N2CC3)c1 | MTT | – | 230 nM
CCOC(=O)c1cc2cc(Nc3ncnc4cc(OCCCN5CCC(C)CC5)c(OC)cc34)ccc2s1 | MTT | – | > 100000 nM
c1ccc(CNCc2cc3c(-c4ccccc4)n[nH]c3c(Nc3ccccc3)n2)cc1 | MTS | 48 h | 3900 nM

Structure (SMILES) | assay | setting | IC50
COc1cc2ncnc(Nc3ccc(F)c(Cl)c3)c2cc1NC(=O)N/N=C/c1cccn1CCN(C)C | MTT | 72 h | 1250 nM
CCOC(=O)c1[nH]cc2c1NC1=C(C(=O)CCC1)[C@H]2c1cccc(Oc2nc3ccccc3[nH]2)c1 | ATP luminescence | 72 h | > 10000 nM
O=C(/C=C/c1ccc2c(=O)n(CC3CCCC3)cnc2c1)NO | SRB | 48 h | 2490 nM
COc1c(C)cnc(COc2ccc(NC(=O)Nc3ccc(F)cc3)cc2)c1C | MTT | 72 h | 43300 nM
CN(C)CCCn1cccc1/C=N/NC(=O)Nc1cc2c(Nc3ccc(F)c(Cl)c3)ncnc2cc1O[C@H]1CCOC1 | MTT | 72 h | 3740 nM
COc1ccc(NC(=O)Nc2ccc(OCc3ncc(C)c(OC)c3C)cc2)cc1 | MTT | 72 h | > 100000 nM
O=C(N/N=C/c1cccn1CCCN1CCCC1)Nc1cc2c(Nc3ccc(F)c(Cl)c3)ncnc2cc1O[C@H]1CCOC1 | MTT | 72 h | 1820 nM
Cc1cc(C)cc(COc2cc3c(cc2OCc2cc(C)cc(C)c2)[C@H]2C[C@](O)(Cc4cn(Cc5ccncc5)nn4)C[C@H](C)N2CC3)c1 | MTT | – | 167 nM
COCCCOc1ccnc(COc2ccc(NC(=O)Nc3cccc(C(F)(F)F)c3)cc2)c1C | MTT | 72 h | > 100000 nM
Cc1ccc(Cn2cc(C[C@@]3(O)C[C@@H]4c5cc(OCc6cc(C)cc(C)c6)c(OCc6cc(C)cc(C)c6)cc5CCN4[C@@H](C)C3)nn2)cc1 | MTT | – | 375 nM
COc1cc2ncnc(Nc3ccc(F)c(Cl)c3)c2cc1NC(=O)N/N=C/CN1CCN(C)CC1 | MTT | 72 h | 5030 nM
Cc1cc(C)cc(COc2cc3c(cc2OCc2cc(C)cc(C)c2)[C@H]2C[C@](O)(Cc4cn(Cc5cc(C(F)(F)F)cc(C(F)(F)F)c5)nn4)C[C@H](C)N2CC3)c1 | MTT | – | 406 nM
COCCCOc1ccnc(COc2ccc(NC(=O)Nc3ccc(F)cc3)cc2)c1C | MTT | 72 h | > 100000 nM
COc1ccc(Cn2cc(C[C@@]3(O)C[C@@H]4c5cc(OCc6cc(C)cc(C)c6)c(OCc6cc(C)cc(C)c6)cc5CCN4[C@@H](C)C3)nn2)cc1 | MTT | – | 866 nM
COc1ccc(NC(=O)Nc2ccc(OCc3nccc(OCC(F)(F)F)c3C)cc2)cc1 | MTT | 72 h | 89100 nM
CC(C)c1cc(-c2n[nH]c(=O)n2-c2ccc3c(ccn3C)c2)c(O)cc1O | imaging | 24 h | 138 nM
COCCCOc1ccnc(COc2ccc(NC(=O)Nc3cc(F)cc(F)c3)cc2)c1C | MTT | 72 h | > 100000 nM
C=CC(=O)Nc1ccc(Cn2cc(C[C@@]3(O)C[C@@H]4c5cc(OCc6cc(C)cc(C)c6)c(OCc6cc(C)cc(C)c6)cc5CCN4[C@@H](C)C3)nn2)cc1 | MTT | – | 161 nM
Cc1c(OCC(F)(F)F)ccnc1COc1ccc(NC(=O)Nc2cc(F)cc(F)c2)cc1 | MTT | 72 h | > 100000 nM
COc1cc(Nc2nc(CN)cc3c(-c4ccccc4)n[nH]c23)cc(OC)c1OC | MTS | 48 h | 3500 nM
